# RGS4 inh – human RGS4 inhibition | HEK293 M3R/RGS4 inducible, Fluo-4 calcium flux; hits give high values; triggered by carbachol at its EC20 | B-score at 10 µM | actives 0.45% (n = 310,000) | AID 463165;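 active = B-score, a plate-corrected calcium signal, over three deviations above library mean, with baseline fluorescence within five deviations of library mean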;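 also: RGS4 expression induced by doxycycline in cells with stable M3 receptor; B-score is computed from the integrated fluorescence ratio over baseline after carbachol; higher B-score means a larger calcium signal and so more RGS4 inhibition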
# Target sequence (P49798 whole entry, looked up): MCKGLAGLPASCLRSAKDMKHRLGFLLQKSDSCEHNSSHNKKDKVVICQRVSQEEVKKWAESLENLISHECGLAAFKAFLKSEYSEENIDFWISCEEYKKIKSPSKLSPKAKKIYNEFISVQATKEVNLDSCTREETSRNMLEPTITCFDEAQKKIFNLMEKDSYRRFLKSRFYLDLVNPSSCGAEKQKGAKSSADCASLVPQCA
# MrgX1 ag – human MrgX1 receptor agonism, primary screen; Q96LB2; MrgX1-HEK293 cells, Fluo-4 calcium fluorescence, agonist mode; hits give high values; B-score at 10 µM; actives 0.44% (n = 310,000); AID 588627;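 active = calcium response B-score plate-corrected fluorescence ratio at least 3 library SD, with starting fluorescence B-score inside 5 SD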
# Target sequence (Q96LB2 whole entry, looked up): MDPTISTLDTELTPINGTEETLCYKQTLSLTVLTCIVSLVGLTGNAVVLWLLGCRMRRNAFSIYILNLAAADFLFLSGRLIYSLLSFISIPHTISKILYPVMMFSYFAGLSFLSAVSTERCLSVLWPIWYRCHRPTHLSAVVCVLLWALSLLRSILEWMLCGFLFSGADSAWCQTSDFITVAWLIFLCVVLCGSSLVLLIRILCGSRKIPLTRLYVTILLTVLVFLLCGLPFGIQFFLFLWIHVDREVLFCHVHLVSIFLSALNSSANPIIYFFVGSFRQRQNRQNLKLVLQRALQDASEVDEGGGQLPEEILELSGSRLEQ
#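 Test system: Stable human MrgX1 HEK293 cell line | Schedule: Overnight plating before 1 h dye loading | Read-out basis: Baseline-normalised fluorescence change ratio, B-scored | Detection: Kinetic calcium dye fluorescence, Fluo-4 NW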
# MrgX1 PAM – human MrgX1 positive allosteric modulation, primary screen; B-score at 10 µM; AID 588675; MrgX1-HEK293, Fluo-4 calcium flux, FDSS; hits give high values; actives 0.63% (n = 310,000);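 active = plate-corrected calcium response at least 3 library SD above typical, normal starting fluorescence, not activating the receptor alone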;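 also: compound read alongside a low EC10 to EC30 dose of BAM8-22 agonist; peak minus trough fluorescence over baseline measured at the second addition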
# MrgX1 antag – blocks BAM8-22 activation of human MrgX1 receptor. MRGX1-HEK293 calcium flux, Fluo-4, BAM8-22 antagonism; hits give low values. actives 1.3% (n = 310,000). B-score at 10 µM. Q96LB2;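 active = calcium-response B-score plate-corrected more than 3 library SD below zero, starting fluorescence within 5 deviations, no agonist response on first addition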;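 also: peak minus trough fluorescence over baseline after final BAM8-22 challenge near maximal dose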
# RGS4 pot – potentiators or activators of RGS4; HEK293 M3R/inducible RGS4, carbachol calcium flux Fluo4; hits give low values; AID 463111; B-score at 10 µM; actives 0.92% (n = 310,000);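 active = B-score of the integrated calcium signal more than 4 SD below the library mean, with starting fluorescence not abnormally high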;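 also: negative B-score means reduced calcium response which marks RGS4 activation or potentiation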
#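 Test system: HEK293 cells with stable M3R and inducible RGS4; also added: carbachol at ECmax as muscarinic agonist stimulus; schedule: dye loading 30 min 37 °C, buffer rest 30 min RT; technique: kinetic calcium fluorescence imaging with Fluo4-AM dye, 2 µM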
# MrgX1 antag conf – confirmation of human MrgX1 receptor antagonists | shares compounds with MrgX1 antag | MrgX1-HEK293, BAM8-22 calcium flux, Fluo-4; hits give low values | remaining BAM8-22 calcium response % of control (hits give low values), % at 10 µM | actives 19% (n = 2,300) | AID 602420;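 active = remaining agonist calcium response no higher than 100% minus 3 SD of agonist-only control wells, with starting fluorescence near control levels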;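 also: agonist BAM8-22 given at a near maximal EC90 to ECmax level; peak minus minimum fluorescence divided by baseline after agonist addition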
# HEK293 Ca flux – MrgX1 antagonist counter-screen hit in parental HEK293 cells | shares compounds with MrgX1 antag | Fluo-4 calcium fluorescence, FDSS | fluorescence ratio F(max-min)/F0 at 10 µM | actives 2% (n = 4,000) | AID 624111;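 active = duplicate-averaged calcium fluorescence ratio at least three times the standard deviation of buffer wells, a nonspecific response in parental cells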
# HEK293 Ca counter – counter-screen for MrgX1 allosteric activators: effect in parental HEK293 cells. shares compounds with MrgX1 antag. parental HEK293 calcium flux, Fluo-4 fluorescence ratio; hits give high values. fluorescence ratio F(max-min)/F0 at 10 µM. actives 0.4% (n = 4,000). AID 624114;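 active = calcium fluorescence ratio, averaged over duplicates, at least 3 SD of the buffer-well ratio, meaning a nonspecific response in receptor-free cells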;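 also: untransfected parental HEK293 lacking MrgX1 used as counterscreen for MrgX1 allosteric activators; fluorescence change taken during the second addition on a kinetic imager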
# HEK293 Ca cntr2 – activity in parental HEK293 cells lacking MrgX1 receptor; fluorescence ratio F(max-min)/F0 at 10 µM; shares compounds with MrgX1 antag; Fluo-4 calcium fluorescence (FDSS); hits give high values; actives 8.7% (n = 4,000);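 active = calcium fluorescence ratio at least three times the spread of buffer wells, meaning a non-specific response in parental cells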
# * = called active by the depositor; i = inactive; . = not tested or not shown. Rows were chosen to be rich in hits. Some 3.5% of all compounds tested hit in one or more screens of this group.
SMILES,RGS4 inh,MrgX1 ag,MrgX1 PAM,MrgX1 antag,RGS4 pot,MrgX1 antag conf,HEK293 Ca flux,HEK293 Ca counter,HEK293 Ca cntr2
CCC(NC(=O)C1C2C=CC(C2)C1C(=O)O)c1ccc(C)cc1 (stereo unspecified),i,i,i,i,i,.,.,.,.
CCOc1ccc(/C=C2\SC(=S)NC2=O)cc1OC,i,i,i,i,i,.,.,.,.
O=S1(=O)CC(O)C(Nc2ccccc2Cl)C1 (stereo unspecified),i,i,i,-7.9*,i,i,i,i,i
Cn1c(=O)c(=O)n(C)c2cc(N3CCOCC3)c(NS(=O)(=O)c3ccc(F)c(Cl)c3)cc21,i,i,i,i,i,.,.,.,.
CN(C)c1ccc(C=C2C(=O)OC(C)(C)OC2=O)cc1,i,i,i,i,i,.,.,.,.
Cc1cccc(NC(=O)CCCn2c(=S)[nH]c3ccccc3c2=O)c1,i,i,i,i,i,.,.,.,.
Cc1ccc(C(=O)Nc2ccccc2C(=O)NCc2ccco2)cc1S(=O)(=O)N1CCCCC1,i,i,i,i,i,.,.,.,.
COc1ccc(N=Cc2ccc(-c3ccccc3)o2)cc1,i,i,i,-6*,i,i,i,i,i
COc1ccc(CNC(=O)OCCN2CCN(Cc3ccccc3)CCC2=O)cc1,i,i,i,-4.9*,i,i,i,i,i
CCOC(=O)C1CCCN(C(=O)c2ccc(S(=O)(=O)NCc3ccco3)cc2)C1 (stereo unspecified),i,i,i,i,i,.,.,.,.
CC1(C)C2CCC(C2)C1(C)NC(=O)CN1CCCC1 (stereo unspecified),i,i,i,i,i,.,.,.,.
CCc1ccc(C(=O)COC(=O)CNC(=O)c2cccs2)cc1,i,i,i,-6.2*,i,i,i,i,i
Cc1ccc(S(=O)(=O)N(C)c2ccc(C(=O)N3CCN(Cc4ccc5c(c4)OCO5)CC3)cc2)cc1,i,i,i,-5.2*,i,i,i,i,i
CCNc1ccc(C(=O)OCC)cc1NC(=O)c1cccc(N(C)C)c1,i,i,i,i,i,.,.,.,.
Nc1c(S(=O)(=O)c2cccs2)c2nc3ccccc3nc2n1CC1CCCO1 (stereo unspecified),.,i,i,-7*,.,i,i,i,i
Cc1nc2ccccc2n1CCOc1ccccc1,i,i,i,i,i,.,.,.,.
CNCCCOc1cccc(OC(C)C)c1,i,i,i,-7.3*,i,i,i,i,i
CCN(CC)C(=O)CSc1nc(OC)cc(=O)[nH]1,i,i,i,-9.5*,i,i,i,i,53*
O=c1cc(CSc2ccc(Cl)cc2)nc(N2CCCCC2)[nH]1,i,i,i,-7.1*,i,i,i,i,i
COc1ccc(SCCc2nnc(-c3ccccc3)o2)cc1,i,i,i,-7.8*,i,i,i,i,i
CN(C(=O)COC(=O)C1CCN(S(=O)(=O)c2c(Cl)cccc2Cl)CC1)C1CCCCC1,i,i,i,i,i,.,.,.,.
CCOC(=O)Cc1csc(NC(=O)Nc2ccc(Cl)cc2)n1,i,i,i,i,i,.,.,.,.
CCCCC(=O)Nc1ccc(C(=O)N(CC)c2ccccc2C)cc1,i,i,i,-7*,i,i,i,i,i
COc1ccccc1Nc1nc2ccccc2n1C,i,i,i,-4.8*,i,i,i,i,i
CCN(CC)c1ccc(CNc2ccc3c(c2)ncn3CC)cc1,i,i,i,i,i,.,.,.,.
SMILES,RGS4 inh,MrgX1 ag,MrgX1 PAM,MrgX1 antag,RGS4 pot,MrgX1 antag conf,HEK293 Ca flux,HEK293 Ca counter,HEK293 Ca cntr2
COc1cc(CCC(=O)N2CCN(c3ncccn3)CC2)cc(OC)c1OC,i,i,i,i,i,.,.,.,.
CCOC(=O)c1c(-n2cnnn2)sc2c1CCCC2,i,i,i,i,i,.,.,.,.
O=S(=O)(c1ccc(N2CCOCC2)cc1)N1CCOCC1,i,i,i,-4.9*,i,i,i,i,i
Cn1c(=O)c(=O)n(C)c2cc(S(=O)(=O)Nc3ccc4c(c3)OCCO4)ccc21,i,i,i,-5.9*,i,i,i,i,i
CCC(C)c1ccccc1NC(=O)COC(=O)c1ccc2[nH]c3c(c2c1)CCCC3 (stereo unspecified),i,i,i,-7.4*,i,i,i,i,i
Cc1cccc(-n2ncc3c(NC(C)C)ncnc32)c1,i,i,i,i,i,.,.,.,.
Cc1cc(NC(=O)c2ccc(N3C(=O)CCC3=O)cc2)no1,i,i,i,-5.3*,i,i,i,i,i
CCC(C(=O)NCCCN1CCCCCC1)n1nc(C)c2sc3ccccc3c2c1=O (stereo unspecified),i,i,i,i,i,.,.,.,.
Cc1ccc(Cn2ccsc2=NC(=O)COC(=O)c2ccc(O)cc2O)cc1,i,i,i,-7.7*,i,i,i,i,i
CCSc1nc2sc3c(c2c(=O)n1CC)CC(C)(C)OC3,i,i,i,-7.1*,i,i,i,i,i
CC1CC(C)CN(C(=O)CCn2c(=O)oc3ccccc32)C1 (stereo unspecified),i,i,i,i,i,.,.,.,.
COc1ccc(Nc2cc3n(c(=O)n2)CCc2cc(OC)c(OC)cc2-3)c(C)c1,i,i,i,-6.3*,i,i,i,i,i
O=C(NCCSCc1ccco1)Nc1cc(Cl)cc(Cl)c1,i,i,i,-5.4*,i,68%*,i,i,i
CCN(CC)c1ccc(C=Nc2ccc(N(C)C)cc2)c(O)c1,i,i,i,-4.6*,i,66%*,i,i,i
CCOc1ccc(N2CC(C(=O)Nc3ccccc3N3CCCC3)CC2=O)cc1 (stereo unspecified),i,i,i,i,i,.,.,.,.
CN1CCN(C(=O)CCN2C(=O)/C(=C/c3cccc(Br)c3)SC2=S)CC1,i,i,i,i,i,.,.,.,.
NS(=O)(=O)c1ccc(CCNC(=O)CCc2nc3sc4c(c3c(=O)[nH]2)CCCC4)cc1,i,i,i,i,i,.,.,.,.

# Bioassay records as filed in PubChem BioAssay.
